Measured values from ChEMBL document CHEMBL5143722, “Antimicrobial Peptides against Multidrug-Resistant Pseudomonas aeruginosa Biofilm from Cystic Fibrosis Patients” (J Med Chem, 2022).
Calls of active or inactive are those of the source. The rule behind the calls is not given here.

Columns and labels:
Pseudomonas aeruginosa [1] = test: Induction of biofilm degradation of Pseudomonas aeruginosa clinical isolate 629 at 50 uM incubated for 1 hr by crystal violet staining analysis relative to control; type: functional
In short: (§1)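 Bacteria at 1 × 10^6 CFU/mL in BM2 grown static at 37 °C for 24 h to form biofilm. Wells rinsed of unattached cells, then exposed for 1 h to serial peptide dilutions (1.56–50 μM). Washed, stained with 0.1% crystal violet, A590 read. Biomass given as % of untreated biofilm; no-bacteria wells as blanks. At least three biological repeats.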

Pseudomonas aeruginosa [2] = test: Induction of biofilm degradation of Pseudomonas aeruginosa clinical isolate 82 at 50 uM incubated for 1 hr by crystal violet staining analysis relative to control; type: functional; in short: as §1
Pseudomonas aeruginosa [3] = test: Antibiofilm activity against Pseudomonas aeruginosa clinical isolate 629 assessed as inhibition of biofilm formation at sub-inhibitory concentration incubated for 24 hrs by crystal violet staining based microtiter plate method; type: functional, organism-based
In short: (§2)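 Washed overnight cultures in BM2 medium at 1 × 10^6 CFU/mL with 2-fold serial peptide dilutions in a U-bottom 96-well plate. Incubated 24 h at 37 °C without agitation. Unattached cells washed off, then 0.1% crystal violet stain read at 590 nm. No-bacteria blanks. Biomass expressed as % of untreated biofilm. At least three biological repeats.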

Pseudomonas aeruginosa [4] = test: Antibiofilm activity against Pseudomonas aeruginosa clinical isolate 71 assessed as inhibition of biofilm formation at sub-inhibitory concentration incubated for 24 hrs by crystal violet staining based microtiter plate method; type: functional, organism-based; in short: as §2
Pseudomonas aeruginosa [5] = test: Induction of biofilm degradation of Pseudomonas aeruginosa clinical isolate 40 at 50 uM incubated for 1 hr by crystal violet staining analysis relative to control; type: functional; in short: as §1
Pseudomonas aeruginosa [6] = test: Inhibition of biofilm formation of Pseudomonas aeruginosa clinical isolate 24 derived from cystic fibrosis patient sputum at 0.78 to 25 uM by crystal violet based staining analysis; type: functional, organism-based; details: dose 0.78-25 µM
In short: (§3)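 CF patient sputum diluted 10-fold with BM2, bacteria added with serial peptide dilutions starting from the highest MIC per isolate. Inoculum suspension 1 × 10^6 CFU/mL. Incubated 24 h at 37 °C without agitation. Unattached cells washed away, then 0.1% crystal violet staining and A590. Biomass given as % of untreated, with no-bacteria blanks.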

Pseudomonas aeruginosa [7] = test: Antibiofilm activity against Pseudomonas aeruginosa clinical isolate 72 assessed as inhibition of biofilm formation at sub-inhibitory concentration incubated for 24 hrs by crystal violet staining based microtiter plate method; type: functional, organism-based; in short: as §2
Pseudomonas aeruginosa [8] = test: Induction of biofilm degradation of Pseudomonas aeruginosa clinical isolate 29 at 50 uM incubated for 1 hr by crystal violet staining analysis relative to control; type: functional; in short: as §1
Pseudomonas aeruginosa [9] = test: Antibiofilm activity against Pseudomonas aeruginosa clinical isolate 25 assessed as inhibition of biofilm formation at sub-inhibitory concentration incubated for 24 hrs by crystal violet staining based microtiter plate method; type: functional, organism-based; in short: as §2
Pseudomonas aeruginosa [10] = test: Induction of biofilm degradation of Pseudomonas aeruginosa PAO1 at 50 uM incubated for 1 hr by crystal violet staining analysis relative to control; type: functional; in short: as §1
Pseudomonas aeruginosa [11] = test: Inhibition of biofilm formation of Pseudomonas aeruginosa PAO1 in patient derived CF-sputum at 0.09 to 3.12 uM by crystal violet based staining analysis; type: functional, organism-based; details: dose 0.09-3.12 µM; in short: as §3
Pseudomonas aeruginosa [12] = test: Inhibition of biofilm formation of Pseudomonas aeruginosa clinical isolate 82 derived from cystic fibrosis patient sputum at 0.09 to 3.12 uM by crystal violet based staining analysis; type: functional, organism-based; details: dose 0.09-3.12 µM; in short: as §3
Pseudomonas aeruginosa [13] = test: Inhibition of biofilm formation of Pseudomonas aeruginosa clinical isolate 24 derived from cystic fibrosis patient sputum at 0.09 to 3.12 uM by crystal violet based staining analysis; type: functional, organism-based; details: dose 0.09-3.12 µM; in short: as §3
Pseudomonas aeruginosa [14] = test: Antibiofilm activity against Pseudomonas aeruginosa clinical isolate 99 assessed as inhibition of biofilm formation at sub-inhibitory concentration incubated for 24 hrs by crystal violet staining based microtiter plate method; type: functional, organism-based; in short: as §2
Pseudomonas aeruginosa [15] = test: Induction of biofilm degradation of Pseudomonas aeruginosa clinical isolate 24 at sub MIC concentration incubated for 1 hr by crystal violet staining analysis; type: functional; in short: as §1
Pseudomonas aeruginosa [16] = test: Induction of biofilm degradation of Pseudomonas aeruginosa clinical isolate 72 at 50 uM incubated for 1 hr by crystal violet staining analysis relative to control; type: functional; in short: as §1
Pseudomonas aeruginosa [17] = test: Induction of biofilm degradation of Pseudomonas aeruginosa clinical isolate 251 at 50 uM incubated for 1 hr by crystal violet staining analysis; type: functional; in short: as §1
Pseudomonas aeruginosa [18] = test: Induction of biofilm degradation of Pseudomonas aeruginosa clinical isolate 53 at 50 uM incubated for 1 hr by crystal violet staining analysis relative to control; type: functional; in short: as §1
Pseudomonas aeruginosa [19] = test: Induction of biofilm degradation of Pseudomonas aeruginosa clinical isolate 53 at sub MIC concentration incubated for 1 hr by crystal violet staining analysis; type: functional; in short: as §1
Pseudomonas aeruginosa [20] = test: Antibiofilm activity against Pseudomonas aeruginosa clinical isolate 24 assessed as inhibition of biofilm formation at sub-inhibitory concentration incubated for 24 hrs by crystal violet staining based microtiter plate method; type: functional, organism-based; in short: as §2
Pseudomonas aeruginosa [21] = test: Induction of biofilm degradation of Pseudomonas aeruginosa clinical isolate 99 at 50 uM incubated for 1 hr by crystal violet staining analysis relative to control; type: functional; in short: as §1
Pseudomonas aeruginosa [22] = test: Antibiofilm activity against Pseudomonas aeruginosa clinical isolate 46 assessed as inhibition of biofilm formation at sub-inhibitory concentration incubated for 24 hrs by crystal violet staining based microtiter plate method; type: functional, organism-based; in short: as §2
Pseudomonas aeruginosa [23] = test: Induction of biofilm degradation of Pseudomonas aeruginosa clinical isolate 24 incubated for 1 hr by crystal violet staining analysis relative to control; type: functional; details: dose 50.0 µM; in short: as §1
Pseudomonas aeruginosa [24] = test: Induction of biofilm degradation of Pseudomonas aeruginosa clinical isolate 46 at 50 uM incubated for 1 hr by crystal violet staining analysis relative to control; type: functional; in short: as §1
Pseudomonas aeruginosa [25] = test: Induction of biofilm degradation of Pseudomonas aeruginosa clinical isolate 238 at 50 uM incubated for 1 hr by crystal violet staining analysis relative to control; type: functional; in short: as §1
Pseudomonas aeruginosa [26] = test: Induction of biofilm degradation of Pseudomonas aeruginosa clinical isolate 52 at 50 uM incubated for 1 hr by crystal violet staining analysis relative to control; type: functional; in short: as §1
Pseudomonas aeruginosa [27] = test: Antibiofilm activity against Pseudomonas aeruginosa clinical isolate 53 assessed as inhibition of biofilm formation at sub-inhibitory concentration incubated for 24 hrs by crystal violet staining based microtiter plate method; type: functional, organism-based; in short: as §2
Pseudomonas aeruginosa [28] = test: Induction of biofilm degradation of Pseudomonas aeruginosa clinical isolate 71 at 50 uM incubated for 1 hr by crystal violet staining analysis relative to control; type: functional; in short: as §1
Pseudomonas aeruginosa [29] = test: Induction of biofilm degradation of Pseudomonas aeruginosa clinical isolate 25 at 50 uM incubated for 1 hr by crystal violet staining analysis relative to control; type: functional; in short: as §1
Pseudomonas aeruginosa [30] = test: Induction of biofilm degradation of Pseudomonas aeruginosa clinical isolate 995 at 50 uM incubated for 1 hr by crystal violet staining analysis relative to control; type: functional; in short: as §1
Pseudomonas aeruginosa [31] = test: Induction of biofilm degradation of Pseudomonas aeruginosa clinical isolate 40 at sub MIC concentration incubated for 1 hr by crystal violet staining analysis; type: functional; in short: as §1
Pseudomonas aeruginosa [32] = test: Antibiofilm activity against Pseudomonas aeruginosa PAO1 in basal medium 2 at 12.5 to 100 uM incubated for 24 hrs by resazurin staining based microtiter plate method; type: functional, organism-based; details: dose 12.5-100 µM
Pseudomonas aeruginosa [33] = test: Induction of biofilm degradation of Pseudomonas aeruginosa clinical isolate 59 at <12.5 uM incubated for 1 hr by crystal violet staining analysis; type: functional; in short: as §1
Pseudomonas aeruginosa [34] = test: Induction of biofilm degradation of Pseudomonas aeruginosa clinical isolate 172 at 50 uM incubated for 1 hr by crystal violet staining analysis relative to control; type: functional; in short: as §1
Pseudomonas aeruginosa [35] = test: Antibiofilm activity against Pseudomonas aeruginosa clinical isolate 46 assessed as inhibition of biofilm formation at MIC incubated for 24 hrs by crystal violet staining based microtiter plate method; type: functional, organism-based; in short: as §2

Structure (SMILES)	Activity (Pseudomonas aeruginosa [1]) [%]	Activity (Pseudomonas aeruginosa [2]) [%]	inhibition (Pseudomonas aeruginosa [3])	inhibition (Pseudomonas aeruginosa [4])	Activity (Pseudomonas aeruginosa [5]) [%]	inhibition (Pseudomonas aeruginosa [6])	inhibition (Pseudomonas aeruginosa [7])	Activity (Pseudomonas aeruginosa [8]) [%]	inhibition (Pseudomonas aeruginosa [9])	Activity (Pseudomonas aeruginosa [10]) [%]	inhibition (Pseudomonas aeruginosa [11])	inhibition (Pseudomonas aeruginosa [12])	inhibition (Pseudomonas aeruginosa [13])	inhibition (Pseudomonas aeruginosa [14])	Activity (Pseudomonas aeruginosa [15])	Activity (Pseudomonas aeruginosa [16]) [%]	Activity (Pseudomonas aeruginosa [17]) [%]	Activity (Pseudomonas aeruginosa [18]) [%]	Activity (Pseudomonas aeruginosa [19])	inhibition (Pseudomonas aeruginosa [20])	further results
CC(C)C[C@H](NC(=O)[C@H](CC(C)C)NC(=O)[C@H](CC(C)C)NC(=O)[C@H](CC(C)C)NC(=O)[C@H](CC(C)C)NC(=O)[C@H](CC(C)C)NC(=O)[C@H](CC(C)C)NC(=O)[C@H](CC(C)C)NC(=O)[C@H](CC(C)C)NC(=O)[C@H](CCCCN)NC(=O)[C@H](CCCCN)NC(=O)[C@@H](N)CCCCN)C(=O)N[C@@H](CCCCN)C(=O)N[C@@H](CCCCN)C(=O)N[C@@H](CCCCN)C(N)=O	60	60	Active	Active	60	Active	Active	60	Active	60	Active	Active	Active	Active	Active	60	60	60	Active	Active	Activity (Pseudomonas aeruginosa [21]): 60%; inhibition (Pseudomonas aeruginosa [22]): Active; Activity (Pseudomonas aeruginosa [23]): 60%; Activity (Pseudomonas aeruginosa [24]): 60%; Activity (Pseudomonas aeruginosa [25]): 60%; Activity (Pseudomonas aeruginosa [26]): 60%; inhibition (Pseudomonas aeruginosa [27]): Active; Activity (Pseudomonas aeruginosa [28]): 60%; Activity (Pseudomonas aeruginosa [29]): 60%; Activity (Pseudomonas aeruginosa [30]): 60%; Activity (Pseudomonas aeruginosa [31]): Active; Activity (Pseudomonas aeruginosa [32]): Active; Activity (Pseudomonas aeruginosa [33]): Active; Activity (Pseudomonas aeruginosa [34]): 60%
CC[C@H](C)[C@H](NC(=O)[C@H](CCCCN)NC(=O)[C@H](CCC(=O)O)NC(=O)[C@H](CCCCN)NC(=O)[C@H](CO)NC(=O)[C@H](CCCCN)NC(=O)[C@H](CCCNC(=N)N)NC(=O)[C@H](Cc1ccccc1)NC(=O)[C@H](Cc1ccccc1)NC(=O)[C@H](CC(=O)O)NC(=O)CNC(=O)[C@H](CC(C)C)NC(=O)[C@@H](N)CC(C)C)C(=O)NCC(=O)N[C@@H](CCCCN)C(=O)N[C@@H](CCC(=O)O)C(=O)N[C@@H](Cc1ccccc1)C(=O)N[C@@H](CCCCN)C(=O)N[C@@H](CCCNC(=N)N)C(=O)N[C@H](C(=O)N[C@H](C(=O)N[C@@H](CCC(N)=O)C(=O)N[C@@H](CCCNC(=N)N)C(=O)N[C@H](C(=O)N[C@@H](CCCCN)C(=O)N[C@@H](CC(=O)O)C(=O)N[C@@H](Cc1ccccc1)C(=O)N[C@@H](CC(C)C)C(=O)N[C@@H](CCCNC(=N)N)C(=O)N[C@@H](CC(N)=O)C(=O)N[C@@H](CC(C)C)C(=O)N[C@H](C(=O)N1CCC[C@H]1C(=O)N[C@@H](CCCNC(=N)N)C(=O)N[C@H](C(=O)N[C@@H](CCC(=O)O)C(=O)N[C@@H](CO)C(N)=O)[C@@H](C)O)C(C)C)[C@@H](C)CC)C(C)C)[C@@H](C)CC	60	60	Active	Active	60	Active	Active	60	Active	60	Active	Active	Active	Active	Active	60	60	60	Active	Active	inhibition (Pseudomonas aeruginosa [35]): Active; Activity (Pseudomonas aeruginosa [21]): 60%; inhibition (Pseudomonas aeruginosa [22]): Active; Activity (Pseudomonas aeruginosa [23]): 60%; Activity (Pseudomonas aeruginosa [24]): 60%; Activity (Pseudomonas aeruginosa [25]): 60%; Activity (Pseudomonas aeruginosa [26]): 60%; inhibition (Pseudomonas aeruginosa [27]): Active; Activity (Pseudomonas aeruginosa [28]): 60%; Activity (Pseudomonas aeruginosa [29]): 60%; Activity (Pseudomonas aeruginosa [30]): 60%; Activity (Pseudomonas aeruginosa [31]): Active; Activity (Pseudomonas aeruginosa [32]): Active; Activity (Pseudomonas aeruginosa [33]): Active; Activity (Pseudomonas aeruginosa [34]): 60%
CC(C)C[C@H](NC(=O)[C@H](CC(C)C)NC(=O)[C@H](CCCCN)NC(=O)[C@H](CC(C)C)NC(=O)[C@H](CC(C)C)NC(=O)[C@H](CCCCN)NC(=O)[C@H](CCCCN)NC(=O)[C@H](CC(C)C)NC(=O)[C@H](CC(C)C)NC(=O)[C@H](CCCCN)NC(=O)[C@H](CCCCN)NC(=O)[C@H](CC(C)C)NC(=O)[C@H](CC(C)C)NC(=O)[C@H](CCCCN)NC(=O)[C@@H](N)CC(C)C)C(N)=O	60	60	Active	Active	60	Active	Active	60	Active	60	Active	Active	Active	Active	Active	60	60	60	Active	Active	inhibition (Pseudomonas aeruginosa [35]): Active; Activity (Pseudomonas aeruginosa [21]): 60%; inhibition (Pseudomonas aeruginosa [22]): Active; Activity (Pseudomonas aeruginosa [23]): 60%; Activity (Pseudomonas aeruginosa [24]): 60%; Activity (Pseudomonas aeruginosa [25]): 60%; Activity (Pseudomonas aeruginosa [26]): 60%; inhibition (Pseudomonas aeruginosa [27]): Active; Activity (Pseudomonas aeruginosa [28]): 60%; Activity (Pseudomonas aeruginosa [29]): 60%; Activity (Pseudomonas aeruginosa [30]): 60%; Activity (Pseudomonas aeruginosa [31]): Active; Activity (Pseudomonas aeruginosa [33]): Active; Activity (Pseudomonas aeruginosa [34]): 60%
